Assay results as given in paper PMC7941214 (Journal of medicinal chemistry, 2019).
Several values for one entry are separate records, joined by “and”; a condition that tells them apart may be missing. Equal entries are not always repeated.

Columns and labels:
A. baumannii NCTC 13420 = assay: Broth microdilution MIC/MBC, A. baumannii; format: cell-based, Acinetobacter baumannii; details: for MIC A. baumannii NCTC 13420: value before the parentheses, two values = two repeats; for MBC A. baumannii NCTC 13420: value in parentheses
P. aeruginosa NCTC 13437 = assay: Broth microdilution MIC/MBC, P. aeruginosa; format: cell-based, Pseudomonas aeruginosa; details: for MIC P. aeruginosa NCTC 13437: value before the parentheses, two values = two repeats; for MBC P. aeruginosa NCTC 13437: value in parentheses
How it was run: (§1)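 CLSI broth microdilution in cation-adjusted Mueller–Hinton broth. Log-phase cultures were diluted to 7.5 × 10^5 CFU/mL, then mixed 1:1 with 2-fold serial dilutions of gold complexes from DMSO or water stocks, in triplicate, and held 37 °C, 18 h, static. MIC: lowest concentration giving >90% inhibition by OD600 against medium-only and bacteria-only wells. […] E. coli ATCC 25922 quality control was checked each run with ciprofloxacin and […].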

E. cloacae NCTC 13405 = assay: Broth microdilution MIC/MBC, E. cloacae; format: cell-based, Enterobacter cloacae; details: for MIC E. cloacae NCTC 13405: value before the parentheses, two values = two repeats; for MBC E. cloacae NCTC 13405: value in parentheses
How it was run: as §1

[1] = system: K. pneumoniae ATCC 700603; assay: Broth microdilution MIC/MBC, K. pneumoniae; format: cell-based, Klebsiella pneumoniae; details: for MIC K. pneumoniae ATCC 700603: value before the parentheses, two values = two repeats; for MBC K. pneumoniae ATCC 700603: value in parentheses
How it was run: as §1

S. aureus JE2 (USA300) = assay: Broth microdilution MIC/MBC, S. aureus; format: cell-based, Staphylococcus aureus; details: for MIC S. aureus JE2 (USA300): value before the parentheses, two values = two repeats; for MBC S. aureus JE2 (USA300): value in parentheses
How it was run: as §1

E. faecium ATCC 700221 = assay: Broth microdilution MIC/MBC, E. faecium; format: cell-based, Enterococcus faecium; details: for MIC E. faecium ATCC 700221: value before the parentheses, two values = two repeats; for MBC E. faecium ATCC 700221: value in parentheses
How it was run: as §1

E. coli ATCC 25922 = assay: Broth microdilution MIC/MBC, E. coli; format: cell-based, Escherichia coli; details: for MIC E. coli ATCC 25922: value before the parentheses, two values = two repeats; for MBC E. coli ATCC 25922: value in parentheses
How it was run: as §1

Log P determination = details: n-octanol/water, Au by FAAS

Row | Compound | MIC A. baumannii NCTC 13420 (A. baumannii NCTC 13420) | MBC A. baumannii NCTC 13420 (A. baumannii NCTC 13420) [µM] | MIC P. aeruginosa NCTC 13437 (P. aeruginosa NCTC 13437) [µM] | MBC P. aeruginosa NCTC 13437 (P. aeruginosa NCTC 13437) [µM] | MIC E. cloacae NCTC 13405 (E. cloacae NCTC 13405) [µM] | MBC E. cloacae NCTC 13405 (E. cloacae NCTC 13405) [µM] | fold enhancement of activity over auranofin, E. cloacae (E. cloacae NCTC 13405; vs auranofin) | MIC K. pneumoniae ATCC 700603 [1] | MBC K. pneumoniae ATCC 700603 [1] [µM] | MIC S. aureus JE2 (USA300) (S. aureus JE2 (USA300)) | MBC S. aureus JE2 (USA300) (S. aureus JE2 (USA300)) [µM] | MIC E. faecium ATCC 700221 (E. faecium ATCC 700221) | MBC E. faecium ATCC 700221 (E. faecium ATCC 700221) [µM] | MIC E. coli ATCC 25922 (E. coli ATCC 25922) | MBC E. coli ATCC 25922 (E. coli ATCC 25922) [µM] | log P (Log P determination) | fold enhancement of activity over auranofin, S. aureus (S. aureus JE2 (USA300); vs auranofin) | fold enhancement of activity over auranofin, E. coli (E. coli ATCC 25922; vs auranofin) | MIC S. aureus (S. aureus JE2 (USA300)) | fold enhancement of activity over auranofin, E. faecium (E. faecium ATCC 700221; vs auranofin)
1 | CC[PH](CC)(CC)[Au][S]C1OC(CO)C(O)C(O)C1O [Compound 10, (1-Thio-β-D-galatopyranosato)(triethylphosphine) Gold(I)] | 31 µM | 31 | 251 | 251 | 63 | 63 | 3 | 251 µM | 251 | 0.02 µM | 0.1 | 0.1 µM and 0.2 µM | 0.5 | 16 µM | 16 | −0.73 |  |  |  | 
2 | CC[PH](CC)(CC)[Au][S]C1OC(CO)C(O)C(O)C1O [Compound 11, (1-Thio-D-mannopyranosato)(triethylphosphine) Gold(I)] | 31 µM | 63 | 502 | 502 | 125 | 251 |  | 502 µM | 502 |  | 0.1 | 0.1 µM and 0.06 µM | 0.5 | 16 µM | 16 | −0.59 |  |  |  | 
3 | CC[P+](CC)(CC)[Au-][S][C@@H]1OC(CO)[C@@H](O)[C@H](O)C1NC(C)=O (stereo partly drawn) [Compound 12, (2-Acetamido-2-deoxy-1-thio-β-D-glucopyranosato)-(triethylphosphine) Gold(I)] | 15 µM and 29 µM | 116 | 464 | 464 | 116 | 232 |  | 464 µM | 464 | 0.02 µM | 0.05 | 0.05 µM and 0.1 µM | 0.5 | 7 µM and 4 µM | 7 | −0.89 | 2–3 | 2–3 |  | 
4 | CC[PH](CC)(CC)[Au][O]C1OC(CO)C(OC2OC(CO)C(O)C(O)C2O)C(O)C1O [Compound 13, [β-D-Galactopyranosyl-(1→4)-β-D-glucopyranosato]-(triethylphosphine) Gold(I)] | 24 µM and 48 µM | 190 | 381 | 381 | 190 | 190 |  | 381 µM | 381 |  | 0.09 | 0.09 µM | 0.4 | 24 µM | 24 |  |  |  |  | 
5 | CC[PH](CC)(CC)[Au][S]C1OC(CO)C(OC2OC(CO)C(O)C(O)C2O)C(O)C1O (stereo not shown) [Compound 14] | 24 µM | 24 | 381 | 381 | 190 | 190 |  | >381 µM |  |  | 0.09 |  | 0.4 | 12 µM | 12 | −1.69 |  |  |  | 
6 | CC[PH](CC)(CC)[Au][S]c1ccccc1 [Compound 15, (Benzenethiolato)(triethylphosphine) Gold(I)] |  | > 603 | 302 | 302 | 75 | 603 |  | >603 µM |  | 0.02 µM | 0.6 | 0.6 µM | 1 | 151 µM | 151 | 2.20 |  |  |  | 
7 | CC[PH](CC)(CC)[Au][S]c1ccccc1N [Compound 16, (2-Aminobenzenethiolato)(triethylphosphine) Gold(I)] | 18 µM and 36 µM | 18 | 291 | 291 |  |  |  | 146 µM | 146 | 0.009 µM | 0.6 | 0.02 µM | 0.1 | 36 µM | 36 | 0.61 |  |  | in the nanomolar range | more than 7
8 | CC[P+](CC)(CC)[Au-][S]CC(=O)OC [Compound 22, (Methyl Mercaptoacetatato)(triethylphosphine) Gold(I)] | 19 µM | 76 | 305 | 305 | 38 | 152 |  | 76 µM | 76 |  | 0.02 |  | 0.6 | 76 µM | 76 | 1.75 |  |  | in the nanomolar range | 
9 | CC[P+](CC)(CC)[Au-][S]CC(F)(F)F [Compound 23, (2,2,2-Trifluoroethanethiolato)(triethylphosphine) Gold(I)] | 37 µM and 74 µM | 149 | 149 | 149 | 37 | 149 |  | 149 µM | 149 | 0.009 µM | 0.1 | 0.6 µM | 1 | 74 µM | 74 | 2.08 |  |  | in the nanomolar range | 
10 | CP(C)C.[Cl][Au] [Compound 24, (Trimethylphosphine)gold Chloride] | 7 µM and 13 µM | 13 | 52 | 52 | 3 | 3 |  | 7 µM and 13 µM | 13 | 0.1 µM and 0.2 µM | 1.6 | 0.4 µM | 3 | 7 µM | 7 | 0.16 |  |  |  | 
11 | CCCC[PH](CCCC)(CCCC)[Au][Cl] [Compound 26, (Tri-n-butylphosphine)gold Chloride] | 74 µM and 147 µM | 147 | 74 | 74 | >589 |  |  | 147 µM | 147 | 2 µM | 4 | 5 µM | 5 | >589 µM |  | >3.99 |  |  |  | 
12 | [Cl][Au].c1ccc(P(c2ccccc2)c2ccccc2)cc1 [Compound 27, (Triphenylphosphine)gold Chloride] |  | 518 | >518 |  | >518 |  |  | >518 µM |  | 1 µM and 2 µM | 4 | 4 µM | 4 | >518 µM |  | >3.94 |  |  |  | 
13 | COc1ccc([P+]([Au-][Cl])(c2ccc(OC)cc2)c2ccc(OC)cc2)cc1 [Compound 28, (Tris(4-methoxyphenyl)phosphine)gold Chloride] | >438 µM |  | >438 |  | >438 |  |  | >438 µM |  | 2 µM | 3 | 3 µM | 3 | >438 µM |  | >4.09 |  |  |  | 
14 | Fc1ccc([PH+](c2ccc(F)cc2)c2ccc(F)cc2)cc1.[Cl][Au] [Compound 29, (Tris(4-fluorophenyl)phosphine)gold Chloride] | 29 µM and 58 µM | 233 | >467 |  | >467 |  |  | >467 µM |  |  |  | 2 µM and 4 µM | 4 | >467 µM |  | >4.04 |  |  |  | 
